Data as given in ChEMBL document CHEMBL4513216, “Probing the Open Global Health Chemical Diversity Library for Multistage-Active Starting Points for Next-Generation Antimalarials” (ACS Infect Dis, 2020).

Test: Toxicity liver stage against HepG2, at 10uM
Type: cell-based
Set-up: test concentration 10 uM, cell line HepG2-A16-CD81EGFP
Settings: human, HepG2-A16-CD81EGFP cells; read-out: INHIBITION
Summary of the method: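 Uninfected HepG2-A16-CD81EGFP cells, 3 × 10^3 per well, 1536-well, plated on prespotted compound at 10 μM final, parasite-free screening media added to match infected plates; puromycin 10 μM positive, DMSO 0.5% negative; run in parallel with 48 h PbLuc assay at 37 °C, 5% CO2; viability by CellTiter-Glo luminescence, normalized to controls.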

| SMILES | cytotoxicity at 10 µM [%] |
| --- | --- |
| Cc1cnn(CC2CN(Cc3nnc(C4CC4)n3C)CCO2)c1 (stereo unspecified) | -2.72 |
| COc1ccnc(N(C)Cc2ccccc2OC(F)(F)F)n1 | 6.15 |
| CNC(=O)[C@@H](C1CC1)N1CCC[C@H]1C(=O)NCC(C)C | -2.45 |
| CCOCC1CN(C(=O)N(C)C)Cc2nn(C)cc21 (stereo unspecified) | -11.9 |
| O=C(C1CCCCO1)N1CCc2ncnc(NCCO)c2CC1 (stereo unspecified) | 7.94 |
| Cc1cnn(CCNCc2cc(-c3ccccc3)no2)c1 | -3.03 |
| Clc1cc(N2CCC(N3CCCC3)CC2)nc2[nH]ccc12 | -0.77 |
| Cc1ccnc2c1NC(=O)CN2C(=O)CCc1ccccc1 | -20.1 |
| CCn1nc(CC(C)C)cc1C(=O)N1CCOCC(O)C1 (stereo unspecified) | -14.3 |
| CN(C)c1cc(C2CCCNC2)ccn1 (stereo unspecified) | -2.68 |
| CN(CCO)Cc1nnc(C2CCN(C3CCCCC3)CC2)n1C | 20.7 |
| Cn1ccc(NC(=O)NC2CCCN(c3ccccc3Cl)C2=O)n1 (stereo unspecified) | -49.4 |
| c1cn(-c2ccc(CN3CCCC3)cc2)c(-c2cc3n(n2)CCNC3)n1 | -14.3 |
| O=C(CCN1CCCN(c2nccs2)CC1)NCC1CCCCC1 | -5.1 |
| CCOCC1CN(C(=O)c2cnccn2)Cc2cnn(CC3CC3)c21 (stereo unspecified) | -69.6 |
| CCC1c2cccn2CCN1S(=O)(=O)N1CCOCC1 (stereo unspecified) | 7.25 |
| CC(=O)N[C@@H]1C[C@H](Cc2ccccc2)O[C@H](c2ccc(C(=O)O)cc2)C1 | 2.76 |
| O=C1CCC2(CCN(Cc3ccc(F)cc3Cl)CC2)CN1CCO | 5.29 |
| COCC1COCCC12CCN(CCc1ccccc1)CC2 (stereo unspecified) | -26 |
| Cc1cccc(-c2nc(CN3CCOCS3(=O)=O)c(C)o2)c1 | 2.01 |
| Cc1nc(C(=O)N2CCC(Cc3cnc4[nH]ccc4c3)C2)co1 (stereo unspecified) | 9.36 |
| Cc1ccc(N2CCCC(NCc3c(C)noc3C)C2)nn1 (stereo unspecified) | -5.88 |
| CC(C)c1nc(NS(=O)(=O)c2ccccc2Cl)no1 | 10 |

| SMILES | cytotoxicity at 10 µM [%] |
| --- | --- |
| O=C(O)[C@@H]1CN(Cc2nc3ncccn3n2)C[C@H]1c1cccc(F)c1 | -10.6 |
| COc1cccc(N2CCC(CNCc3cccc(C#N)c3)C2)c1 (stereo unspecified) | -15.3 |
| Cn1cc(CN2CCC3(CCCCN3S(C)(=O)=O)CC2)cn1 | -76.9 |
| CC(C)COC(C)C(=O)NCc1ccc(Cn2ccnc2)cc1 (stereo unspecified) | -2.65 |
| Fc1cnc(N2CCC3(COCc4cnc(NCC5CC5)nc43)C2)nc1 (stereo unspecified) | -4.43 |
| COc1ccc(CN(C(=O)C2CCCS2)c2ccncc2)cc1 (stereo unspecified) | 5.57 |
| CC1(C)[C@H](Cc2cc(CO)on2)C[C@@H]1NCc1ccc(CO)o1 | -12.4 |
| Cc1ncncc1C(=O)Nc1cnn(CC(=O)NC2CCCC2)c1 | 4.88 |
| Cn1cc(N2CC3(CCN(Cc4nccn4C)C3)CC2=O)cn1 (stereo unspecified) | -72.8 |
| O=C(NC[C@H]1OC[C@@H](NC(=O)c2ccccc2)[C@@H]1O)c1ccncc1 | 2.55 |
| O=C(c1ccc[nH]1)N1CCc2ccc(S(=O)(=O)N3CCOCC3)cc2C1 | 3.99 |
| CCc1ccsc1C(=O)N1CCN(C(=O)CC(F)(F)F)CC1 | -9.88 |
| COCc1cc(NCc2ccccc2-n2cncn2)ncn1 | -0.132 |
| O=C1CC[C@H]2CN(Cc3ncc[nH]3)CC[C@H]2N1CC1CCNCC1 | 11.6 |
| O=C(CN1CCCC1Cn1cncn1)Nc1cccnc1 (stereo unspecified) | -14.6 |
| COCCN1CCC(c2nc3cc(C)ccc3[nH]2)CC1 | -0.621 |
| Cc1noc(C)c1CN1CCC[C@]2(C[C@@H](Oc3ccccn3)CO2)C1 | -67.1 |
| O=C(c1cnc(O)cc1O)N1CCCC(CCc2ccccc2F)C1 (stereo unspecified) | -2.24 |
| Cn1cc(-c2nnn3c2COC(CNCC2CCOCC2)C3)cn1 (stereo unspecified) | 0.171 |
| COC(=O)CCNC(=O)c1nnn(-c2ccc(F)cc2)c1C1CC1 | -12.1 |
| c1ccc2c(c1)CCN(c1nc(-c3ccncc3)nc3c1CCNC3)C2 | 37.3 |
| CN(C(=O)Cc1ccc(NC(=O)NC2CCC2)cc1)c1ccccc1 | -6.11 |
| O=C(NCCn1ccnc1-c1cc2n(n1)CCNC2)c1ccncc1 | -2.66 |

| SMILES | cytotoxicity at 10 µM [%] |
| --- | --- |
| CCN1Cc2cc(F)ccc2N(CC(O)C(F)(F)F)CCC1=O (stereo unspecified) | -3.4 |
| CC1Cc2ccccc2N1Cc1occc1C(=O)OCC(N)=O (stereo unspecified) | -9.18 |
| CC(C)NC1CC2(CCNCC2)c2cc(F)ccc21 (stereo unspecified) | -9.05 |
| CCS(=O)(=O)N1CC(c2nc(-c3cccs3)no2)C1 | -7.3 |
| COC[C@@]12CCO[C@@H]1CCN(Cc1ccccc1F)C2 | -12.9 |
| COCCNC(=O)C1CN(Cc2ccncc2)Cc2ccnn2C1 (stereo unspecified) | -83 |
| O=C1CC(c2ccsc2)c2c(n(C3CCOCC3)[nH]c2=O)N1 (stereo unspecified) | 0.847 |
| CCOCC(=O)NCC(Cc1cccc(F)c1)n1cccc1 (stereo unspecified) | -6.22 |
| CC(CNC(=O)c1nnn(-c2ccccc2)c1C(F)(F)F)N(C)C (stereo unspecified) | 2.19 |
| CCn1cc(CN2CCCN(C(=O)CCc3ccncc3)CC2)cn1 | -11.1 |
| COc1ccc2nc(O)c(CN(C)Cc3ncc[nH]3)cc2c1 | 0.55 |
| CCN(Cc1nccn1C)C(=O)c1ccc(NCc2ccccc2)nc1 | -14.3 |
| CCc1cnc(CNc2cccc3c2CCN(S(=O)(=O)CC)C3)o1 | -52.5 |
| CN(CCc1ccccc1)C(=O)c1cccnc1OCC(F)(F)F | 13.5 |
| Cc1cc2nc(C(=O)NCc3cccnc3N(C)C)cc(C)n2n1 | -5.54 |
| Cc1cc(N2CCN(Cc3ccnn3C)CC2)cc(C2CCCN2)n1 (stereo unspecified) | 6.97 |
| Cc1ccc(CNc2ccc(N3CCC(CO)CC3)cn2)o1 | 19.1 |
| CC(C)CC(=O)NS(=O)(=O)c1ccc2c(c1)OCCCO2 | -9.02 |
| Cc1ccc(N2CC[C@@H]3[C@@H](CO[C@H]3CNC(=O)c3ccco3)C2)nn1 | 9.43 |
| CNc1cc(-c2ccc(COCCN)cc2)c2cc[nH]c2n1 | 5.89 |
| Cc1cc(C)cc(Nc2nc(C)cc(=O)n2CC(=O)NC(C)C)c1 | -7.3 |
| CC(C)c1nn(C)c(Cl)c1CNCCn1cccn1 | -9.11 |
| CC[C@H](C)[C@H](NC(=O)Cn1ccc2ccc(F)cc21)C(=O)OC | 4.12 |

| SMILES | cytotoxicity at 10 µM [%] |
| --- | --- |
| COCC(=O)N1CCc2cccc(S(=O)(=O)N3CCOCC3)c2C1 | -5.42 |
| Cc1cc(C(C)NC(=O)Cn2nc(C)c3ccccc3c2=O)c(C)o1 (stereo unspecified) | -5.3 |
| O=C(C1=CCCC1)N1CC[C@]2(C[C@H](OCc3cccnc3)CO2)C1 | 11.7 |
| Cc1noc(C)c1CN1CC[C@H]2C[C@@H](c3nccs3)O[C@@H]2C1 | -5.33 |
| CNC(=O)Cc1ccccc1NC(=O)C1CCCC1 | 31.1 |
| O=C(Cc1cccs1)NCC1(O)CCSCC1 | -10.5 |
| CC1CCN(C(=O)c2cnc(CC3CCCN(C)C3)cn2)CC1 (stereo unspecified) | -11.7 |
| COc1ccc(S(=O)(=O)NC(=O)c2ccccc2F)cc1OC | -2.72 |
| Cc1csc(CNC(=O)NC2CCCN(S(C)(=O)=O)C2)n1 (stereo unspecified) | -6.3 |
| CCn1ccnc1CN1CCN(Cc2ccc(C)o2)[C@@H]2CS(=O)(=O)C[C@@H]21 | -11.2 |
| CC(C)=CCN1CCN(CCCc2ccccc2)[C@H]2CS(=O)(=O)C[C@H]21 | -1.06 |
| COc1ccc(OC)c(-c2cc(C(=O)NCC3(CO)CC3)n(C)n2)c1 | -2.46 |
| O=C(N1CCOCC1)N1CCC(Nc2ccncn2)CC1 | -57 |
| CC1CCCN(C(=O)c2cc(-c3ccco3)cs2)C1 (stereo unspecified) | 7 |
| COCCc1noc(CN2CCCCC2Cn2cc(C)cn2)n1 (stereo unspecified) | -8.54 |
| COc1ccc(CNCCc2ccn(-c3ccccc3)n2)cc1O | -0.13 |
| Cc1nn(C)c(C)c1C1COCCN1C(=O)c1ccc(Cl)o1 (stereo unspecified) | 2.01 |
| O=C(NCCCN1CCCCC1)c1n[nH]c(=O)c2ccccc12 | -30.9 |
| O=C(NCCN1CCOCC1)C1=NOC2(CCN(Cc3nccs3)C2)C1 (stereo unspecified) | -79.3 |
| CC(C(=O)Nc1cccc(Cl)c1)N1CCN(Cc2ncc[nH]2)CC1 (stereo unspecified) | -8.64 |
| O=C(C1CCCCN1Cc1nc(-c2ccco2)no1)N1CCCC1 (stereo unspecified) | -4.64 |
| CCN(CC)C1CCN(C(=O)NCc2nncn2CC)CC1 | 2.72 |
| Cc1cccc2sc(NC(=O)CN3CCCC4(CC3)CNC(=O)O4)nc12 (stereo unspecified) | -4.26 |

| SMILES | cytotoxicity at 10 µM [%] |
| --- | --- |
| Cc1noc(CN(Cc2cccc(C#N)c2)Cc2cccs2)n1 | 3.8 |
| CC(c1nc(C2CC2)no1)N1CCN(Cc2noc(C3CC3)n2)CC1 (stereo unspecified) | 4.63 |
| CCc1cnc(C)nc1NC(C)C(=O)Nc1cc(F)ccc1C (stereo unspecified) | -0.682 |
| Cc1ccsc1C(=O)NCCCn1nc2ccccn2c1=O | -1.1 |
| Cc1cccc(-c2nc(CNC3CCc4ncnn4C3)no2)c1 (stereo unspecified) | -2.09 |
| Cc1cc(N2CCCC2c2cnccn2)ncn1 (stereo unspecified) | 2.44 |
| O=C(CS(=O)(=O)Cc1cc(Cl)c2c(c1)OCO2)N1CCCCCC1 | -2.8 |
| CN(Cc1ccsc1)C(=O)CS(=O)(=O)Cc1ccc(Cl)c(Cl)c1 | -0.987 |
| CC(NC(=O)NCCCO)c1ccc2c(c1)OCCO2 (stereo unspecified) | -2.92 |
| CN(C)CC(=O)N1Cc2ncn(C)c2C(COCC2CCOCC2)C1 (stereo unspecified) | -71 |
| CSc1ccc(CNc2n[nH]c(C)n2)cc1 | -3.58 |
| CCCn1nccc1NC(=O)CN1CCCC1Cn1cccn1 (stereo unspecified) | -5.47 |
| NCC1[C@H]2CN(Cc3ccccc3F)C[C@@H]12 (stereo partly specified) | -7.52 |
| COc1cccc(-c2nc(C)c(C(=O)N[C@@H](CC(C)C)C(=O)O)s2)c1 | 4.21 |
| CCC[C@@H]1CN(Cc2ccccc2C#N)C[C@H]1NC(C)=O | -3.92 |
| Cc1cc(C(F)(F)F)cc(=O)n1CCn1cc(Cl)cn1 | 0.382 |
| NC(=O)C1CCCN(C(=O)c2ccc(-n3ccnc3)cc2)C1 (stereo unspecified) | -4.4 |
| COc1ccc(CCC(=O)N2CCNCC2C(=O)N2CCCC2)cc1 (stereo unspecified) | 1.18 |
| O=C(C1CC=CC1)N1C[C@H]2CN(Cc3ccncc3)C(=O)[C@H]2C1 | -86.6 |
